# Data from ChEMBL document CHEMBL1122774, “Tri- and tetrapeptide analogues of kinins as potential renal vasodilators” (J Med Chem, 1984).
# Square brackets hold non-standard residues; d marks the D form. Peptide text beside a SMILES is read from it. * marks the point of attachment. ξ: configuration not given here. Butanoyl(4-(4-HOPh)) = O=C(CCCc1ccc(O)cc1)*; ξαMeY = CC(N)(Cc1ccc(O)cc1)C(=O)O; pNA = O=[N+]([O-])c1ccc(N*)cc1; ξαMeF = CC(N)(Cc1ccccc1)C(=O)O; Bz = O=C(c1ccccc1)*
# What was measured:
# Canis familiaris [1] = experiment: Renal vasodilator activity in anesthetized dogs and percent change in renal vascular resistance (RVR) was determined at 30 ug/Kg/min; format: functional, Canis lupus familiaris
# Outline: (§1)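 Primary screen in anesthetized dogs (7-17 kg). Drug infused separately at 3, 30 and 300 µg/(kg min), each infusion lasting 5 min, at about 15-min intervals. Read-outs are renal blood flow, mean arterial blood pressure, heart rate, and RVR (MABP / mean RBF), as percent change. Significance thresholds are defined per number of dogs; n = 1-3 dogs.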
# Canis familiaris [2] = experiment: In vivo percent change in canine heart rate at 3 ug/Kg/min.; format: functional, Canis lupus familiaris; outline: as §1
# Canis familiaris [3] = experiment: In vivo percent change in canine mean arterial blood pressure (MABP) at 300 ug/Kg/min.; format: functional, Canis lupus familiaris; outline: as §1
# Canis familiaris [4] = experiment: In vivo percent change in renal blood flow at 30 ug/Kg/min.; format: functional, Canis lupus familiaris, Kidney; outline: as §1
# Canis familiaris [5] = experiment: In vivo percent change in canine heart rate at 300 ug/Kg/min.; format: functional, Canis lupus familiaris; outline: as §1
# Canis familiaris [6] = experiment: In vivo percent change in canine renal vascular resistance (RVR) at 3 ug/Kg/min.; format: functional, Canis lupus familiaris; outline: as §1
# Canis familiaris [7] = experiment: In vivo percent change in canine renal vascular resistance (RVR) at 300 ug/Kg/min.; format: functional, Canis lupus familiaris; outline: as §1
# Canis familiaris [8] = experiment: In vivo percent change in canine heart rate at 30 ug/Kg/min.; format: functional, Canis lupus familiaris; outline: as §1
# Canis familiaris [9] = experiment: In vivo percent change in canine mean arterial blood pressure (MABP) at 3 ug/Kg/min.; format: functional, Canis lupus familiaris; outline: as §1
# Canis familiaris [10] = experiment: In vivo percent change in canine mean arterial blood pressure (MABP) at 30 ug/Kg/min.; format: functional, Canis lupus familiaris; outline: as §1
# Canis familiaris [11] = experiment: In vivo percent change in canine renal blood flow (RBF) at 300 ug/Kg/min.; format: functional, Canis lupus familiaris, Kidney; outline: as §1
# Canis familiaris [12] = experiment: In vivo percent change in canine renal blood flow (RBF) at 3 ug/Kg/min.; format: functional, Canis lupus familiaris, Kidney; outline: as §1
# Canis familiaris [13] = experiment: Renal vasodilator activity in anesthetized dogs and percent change in heart rate (HR) was determined at 300 ug/kg min; format: functional, Canis lupus familiaris; outline: as §1
# [14] = Average max percent decrease in RVR (renal vascular resistance) was determined.
# Outline: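 Secondary protocol in anesthetized dogs. Drug given as iv infusion at progressively increasing rates, each dose level for 5 min. The maximum effect is taken as the largest percent decrease in renal vascular resistance (RVR) reached with the compound. RVR is calculated as mean arterial blood pressure / mean renal blood flow.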
# Canis familiaris [15] = experiment: Compound was evaluated for renal vasodilator activity and represented as ED15 (intravenous administration); format: functional; details: Canis lupus familiaris
# Outline: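 Secondary protocol in anesthetized dogs with iv infusion at progressively increasing rates, each level infused 5 min. Potency is the cumulative dose (µg/kg) that lowered renal vascular resistance (MABP / mean RBF) by 15%. Minimum change needed for significance (p = 0.95) is 16% for RVR.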
# Canis familiaris [16] = experiment: Renal vasodilator activity in anesthetized dogs and percent change in heart rate (HR) was determined at 3 ug/kg min; format: functional, Canis lupus familiaris; outline: as §1
# Canis familiaris [17] = experiment: Renal vasodilator activity in anesthetized dogs and percent change in mean arterial blood pressure (MABP) was determined at 30 ug/kg min; format: functional, Canis lupus familiaris; outline: as §1
# Canis familiaris [18] = experiment: Renal vasodilator activity in anesthetized dogs and percent change in renal vascular resistance (RVR) was determined at 300 ug/kg min; format: functional, Canis lupus familiaris; outline: as §1
# [19] = Ratio of ED30 of iliac vascular resistant (IVR) to the ED15 of RVR (renal vascular resistance); format: functional
# Outline: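 Anesthetized dogs in the secondary cumulative-infusion protocol, each dose level 5 min. Selectivity ratio is the dose giving a 30% change in iliac vascular resistance divided by the RVR ED15, the cumulative dose decreasing renal vascular resistance by 15%.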
# Canis familiaris [20] = experiment: Renal vasodilator activity in anesthetized dogs and percent change in renal vascular resistance (RVR) was determined at 30 ug/kg min; format: functional, Canis lupus familiaris; outline: as §1
# Canis familiaris [21] = experiment: Renal vasodilator activity in anesthetized dogs and percent change in mean arterial blood pressure (MABP) was determined at 300 ug/kg min; format: functional, Canis lupus familiaris; outline: as §1
# Canis familiaris [22] = experiment: Renal vasodilator activity in anesthetized dogs and percent change in renal blood flow (RBF) was determined at 300 ug/kg min; format: functional, Canis lupus familiaris, Kidney; outline: as §1
# Canis familiaris [23] = experiment: Renal vasodilator activity in anesthetized dogs and percent change in heart rate (HR) was determined at 30 ug/kg min; format: functional, Canis lupus familiaris; outline: as §1
# Canis familiaris [24] = experiment: Renal vasodilator activity in anesthetized dogs and percent change in renal vascular resistance (RVR) was determined at 3 ug/kg min; format: functional, Canis lupus familiaris; outline: as §1
# Canis familiaris [25] = experiment: Renal vasodilator activity in anesthetized dogs and percent change in renal blood flow (RBF) was determined at 30 ug/kg min; format: functional, Canis lupus familiaris, Kidney; outline: as §1
# Canis familiaris [26] = experiment: Renal vasodilator activity in anesthetized dogs and percent change in renal blood flow (RBF) was determined at 3 ug/kg min; format: functional, Canis lupus familiaris, Kidney; outline: as §1
# Canis familiaris [27] = experiment: Renal vasodilator activity in anesthetized dogs and percent change in mean arterial blood pressure (MABP) was determined at 3 ug/kg min; format: functional, Canis lupus familiaris; outline: as §1
# Canis familiaris [28] = experiment: In vivo percent change in canine renal blood flow (RBF) at 30 ug/Kg/min.; format: functional, Canis lupus familiaris, Kidney; outline: as §1
# Canis familiaris [29] = experiment: In vivo percent change in canine renal vascular resistance (RVR) at 30 ug/Kg/min.; format: functional, Canis lupus familiaris; outline: as §1
Compound,Change (Canis familiaris [1]),Change (Canis familiaris [2]),Change (Canis familiaris [3]),Change (Canis familiaris [4]),Change (Canis familiaris [5]),Change (Canis familiaris [6]),Change (Canis familiaris [7]),Change (Canis familiaris [8]),Change (Canis familiaris [9]),Change (Canis familiaris [10]),Change (Canis familiaris [11]),Change (Canis familiaris [12]),other results
COc1ccc(CC(C)(NC(=O)[C@@H]2CCCN2C(=O)CCCc2ccc(O)cc2)C(=O)NCCCN)cc1OC.Cl (stereo not given in full),-15.5%,0.5%,-1.5%,16.5%,1.5%,-11%,-10%,-1%,1.5%,-2%,10.5%,13.5%,–
N=C(N)NCCC[C@H](NC(=O)[C@H](Cc1ccccc1)NC(=O)[C@@H]1CCCN1C(=O)c1ccccc1)C(=O)Nc1ccc([N+](=O)[O-])cc1 (Bz-Pro-Phe-Arg-pNA),–,–,–,–,–,–,–,–,–,–,–,–,Change (Canis familiaris [13]): -10%; Decrease [14]: 20%; ED15 (Canis familiaris [15]): 0.297 mg/kg; Change (Canis familiaris [16]): 0%; Change (Canis familiaris [17]): 1.5%; Change (Canis familiaris [18]): -38.7%; Ratio [19]: > 20; Change (Canis familiaris [20]): -3%; Change (Canis familiaris [21]): -26.6%; Change (Canis familiaris [22]): 27%; Change (Canis familiaris [23]): -3%; Change (Canis familiaris [24]): 0%; Change (Canis familiaris [25]): 4.8%; Change (Canis familiaris [26]): 1.9%; Change (Canis familiaris [27]): 1.2%
N=C(N)NCCC[C@H](NC[C@H](Cc1ccccc1)NC(=O)[C@@H]1CCCN1)C(=O)O,–,-3%,-2%,–,0%,0%,-2%,0%,0%,0%,0%,0%,Change (Canis familiaris [28]): 3%; Change (Canis familiaris [29]): -3%
H-FSPFR-OH,–,–,–,–,–,–,–,–,–,–,–,–,Decrease [14]: 21%
CC(Cc1ccccc1)(NC(=O)[C@@H]1CCCN1C(=O)c1ccccc1)C(=O)N1CCC[C@H]1C(=O)O (stereo not given in full) (Bz-Pro-[ξαMeF]-Pro-OH),–,3%,-4%,0%,0%,-4%,-4%,-6%,0%,-5%,0%,4%,Change (Canis familiaris [29]): -5%
O=C(NCC(=O)N1CCC[C@H]1C(=O)O)[C@@H](Cc1ccccc1)NC(=O)[C@@H]1CCCN1C(=O)CCCc1ccc(O)cc1 ({Butanoyl(4-(4-HOPh))}-P[dF]GP-OH),-1%,1%,-1%,0%,-1%,-2%,-1%,-2%,0%,-1%,-1%,2%,–
H-RPPGFSPFR-OH [BRADYKININ],–,–,–,–,–,–,–,–,–,–,–,–,Decrease [14]: 67%
O=C(NCC(=O)N1CCC[C@H]1C(=O)O)[C@H](Cc1ccccc1)NC(=O)[C@@H]1CCCN1C(=O)CCCc1ccc(O)cc1 ({Butanoyl(4-(4-HOPh))}-PFGP-OH),74.5%,-2.5%,-1.5%,–,1.5%,-4.5%,-8.5%,-1.5%,-2%,-1%,7%,2.5%,Change (Canis familiaris [28]): -43%
CC(CN[C@@H](CCCN=C(N)N)C(=O)O)(Cc1ccccc1)NC(=O)[C@@H]1CCCN1 (stereo not given in full),–,0%,-5%,8%,-7%,1%,-11%,4%,1%,1%,7%,0%,Change (Canis familiaris [29]): -6%
CC(Cc1ccc(O)cc1)(NC(=O)[C@@H]1CCCN1C(=O)CCCc1ccc(O)cc1)C(=O)NCCCN.Cl (stereo not given in full),-3%,1.5%,0%,3.5%,3.5%,-9.5%,8.5%,4%,-2%,1%,10%,8.5%,–
N=C(N)NCCC[C@H](NC(=O)[C@@H]1Cc2ccccc2CN1C(=O)CCCc1ccc(O)cc1)C(=O)O,-1%,1%,-2%,2%,0%,-6%,11%,0%,-1%,1%,-12%,7%,–
Cl.NCCCNC(=O)[C@H](Cc1ccccc1)NC(=O)[C@@H]1CCCN1C(=O)CCCc1ccccc1,-3.8%,0%,-2.7%,–,-5.3%,0%,-8.9%,0%,0%,0%,6.5%,0%,Change (Canis familiaris [28]): 5%
Cl.Cl.NCCCNC(=O)[C@H](Cc1ccccc1)NC(=O)[C@@H]1CCCN1,–,-1.5%,-3.5%,–,-1%,-3%,-9%,-1%,-0.5%,0%,6.5%,3.5%,Change (Canis familiaris [28]): 5%; Change (Canis familiaris [29]): -5%
CC(Cc1ccc(O)cc1)(NC(=O)[C@@H]1CCCN1C(=O)CCCc1ccc(O)cc1)C(=O)NCC(=O)N1CCC[C@H]1C(=O)O (stereo not given in full) ({Butanoyl(4-(4-HOPh))}-P[ξαMeY]GP-OH),-0.5%,-7%,3%,0.5%,-1.5%,-6%,-5.9%,0%,-2%,1%,9%,4%,Decrease [14]: 13%
